# Published values pooled from the literature.
# Compare with care: the assays were run in different laboratories.
# CDK1: Cyclin-dependent kinase 1 (CDK1, Homo sapiens, UniProt P06493)
# CDK9: Cyclin-dependent kinase 9 (CDK9, Homo sapiens, UniProt P50750)
SMILES,target,test,system,conditions,measurement,value
COc1ccc2oc(-c3ccc4nc(N)oc4c3)c/c(=N\c3ccccc3NC(=O)CCN)c2c1,"Proto-oncogene tyrosine-protein kinase Src (SRC, Homo sapiens, UniProt P12931, T341M)",cell-free assay,,1 µM,remaining signal,90%
C[C@]1(O)CCCN(c2nc(Nc3ccc(S(=O)(=O)N[C@@H]4CCN(CC5CCN(c6ccc(C7CCC(=O)NC7=O)cc6F)CC5)C[C@H]4F)cc3F)ncc2C(F)(F)F)C1 (stereo partly shown),CDK1,"protein level, degrader, western blot",TOV21G,,Dmax,26%
C1=C/COCc2cc(ccc2OCCN2CCCC2)Nc2nccc(n2)-c2cccc(c2)COC/1,"Tyrosine-protein kinase Mer (MERTK, Homo sapiens, UniProt Q12866)",binding,,0.1 µM,remaining binding,80%
CC(C)(C)c1cnc(CSc2cnc(NC(=O)C3CCN(C(=O)CCCCCCCCCCN4Cc5cc6c(cc5C4)C(=O)N(C4CCC(=O)NC4=O)C6=O)CC3)s2)o1 (stereo not shown),CDK9,"protein level, degrader, western blot",TC-71,25 nM,inhibition,89.1%
C[C@]1(O)CCCN(c2nc(Nc3ccc(S(=O)(=O)N[C@H]4CC[C@H](CN5CCN(c6ccc(C7CCC(=O)NC7=O)c(F)c6)CC5)CC4)cc3F)ncc2C(F)(F)F)C1 (stereo partly shown),CDK1,"protein level, degrader, western blot",TOV21G,,Dmax,73%
C#Cc1cc(-c2cc(Nc3nc(N[C@@H](C)c4ccc(F)cn4)ncc3Cl)n[nH]2)ccc1C=O,"Phosphorylase b kinase gamma catalytic chain, skeletal muscle/heart isoform (PHKG1, Homo sapiens, UniProt Q16816)","enzyme activity, inhibitor",,0.2 µM,inhibition,80.2%
Cc1cc(O)c(-c2ccc([C@@H](C)CN(C)C)cc2)c2c1[nH]c(=O)c1sccc12,"Dual specificity mitogen-activated protein kinase kinase 7 (MAP2K7, Homo sapiens, UniProt O14733)","enzyme activity, inhibitor",,0.1 µM,inhibition,4.47%
CN1C(=O)CCC(N2C(=O)c3cc4c(cc3C2=O)CN(CCCCCCCC(=O)N2CCC(C(=O)Nc3ncc(SCc5ncc(C(C)(C)C)o5)s3)CC2)C4)C1=O (stereo not shown),CDK9,"protein level, degrader, western blot",TC-71,25 nM,inhibition,5.1%
NC/C(=C\F)COc1cccc(Cn2c(=S)[nH]c(=O)c3[nH]cnc32)c1,"Myeloperoxidase (Mus musculus, UniProt P11247)","enzyme activity, inhibitor",,0.25 µM,remaining activity,9.08%
COc1cc(Br)cc(C2NC(=O)NC(C)=C2C(=O)OCc2ccccc2)c1O (stereo not shown),"Voltage-dependent T-type calcium channel subunit alpha-1H (CACNA1H, Homo sapiens, UniProt O95180)","ion current, inhibitor, patch clamp",HEK293,10 µM,inhibition,> 60%
C[C@H]1CN(CC2CCN(c3ccc(C4CCC(=O)NC4=O)cc3F)CC2)CC[C@H]1NS(=O)(=O)c1ccc(Nc2ncc(C(F)(F)F)c(N3CCC[C@](C)(O)C3)n2)c(F)c1 (stereo partly shown),CDK1,"protein level, degrader, western blot",TOV21G,,Dmax,40%
CCCCC(=O)Nc1ccc(-c2ccc3ncn(CCC)c(=O)c3c2)cn1,"Ankyrin repeat and protein kinase domain-containing protein 1 (ANKK1, Homo sapiens, UniProt Q8NFD2)","binding, competition with immobilised ligand",,0.5 µM,remaining binding,100%
Cc1cc2c(C(N)=O)c(N)n(-c3c(C)ccc(O)c3C)c2nc1C,"Proto-oncogene tyrosine-protein kinase Src (SRC, Homo sapiens, UniProt P12931)","enzyme activity, inhibitor, TR-FRET",,10 µM,inhibition,101%
